Source: ChEMBL document CHEMBL1127085, “Derivatives of 2-(dipropylamino)tetralin: effect of the C8-substituent on the interaction with 5-HT1A receptors” (J Med Chem, 1993)
pKi: −log10 of the molar value.

How the values were obtained:
[1] = molecular target: T1, 5-hydroxytryptamine receptor 1A (Rattus norvegicus, UniProt P19327); test: Binding affinity of 5-hydroxytryptamine 1A receptor using [3H]-8-OH-DPAT as radioligand.
T1 sequence (P19327 whole entry): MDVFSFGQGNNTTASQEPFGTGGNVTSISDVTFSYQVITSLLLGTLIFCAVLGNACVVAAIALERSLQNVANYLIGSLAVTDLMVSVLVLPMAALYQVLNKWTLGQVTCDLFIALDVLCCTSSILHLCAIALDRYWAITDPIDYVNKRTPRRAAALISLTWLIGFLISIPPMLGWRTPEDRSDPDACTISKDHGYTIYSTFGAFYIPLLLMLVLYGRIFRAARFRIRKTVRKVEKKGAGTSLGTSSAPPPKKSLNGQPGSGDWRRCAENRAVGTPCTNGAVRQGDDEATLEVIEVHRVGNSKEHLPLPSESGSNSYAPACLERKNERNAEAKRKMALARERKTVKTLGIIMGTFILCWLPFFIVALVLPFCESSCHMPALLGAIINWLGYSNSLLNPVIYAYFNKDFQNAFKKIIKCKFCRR
How it was run: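 Membranes from cortex and hippocampus of male Sprague-Dawley rats, pooled from at least six rats, preincubated with 10 µM pargyline. Assay used 2 nM [3H]-8-OH-DPAT, test compound at 1-300 nM and 5 mg/mL tissue in 50 mM Tris-HCl with 4.0 mM CaCl2 and 5.7 mM ascorbate, pH 7.5. Incubated 10 min at 37 °C, filtered on GF/B, scintillation counted.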

Rattus norvegicus [2] = test: Induction of clear-cut 5-HT motor syndrome in reserpine (5 mg/kg, sc) pretreated rats at the dose of 10 micro mol/kg; format: functional
Rattus norvegicus [3] = test: Induction of clear-cut 5-HT motor syndrome in normal rats at the dose of 10 uM/Kg; format: functional
Rattus norvegicus [4] = test: Induction of clear-cut 5-HT motor syndrome in reserpine (5 mg/Kg, sc) pretreated rats at the dose of 10 uM/Kg; format: functional
[5] = molecular target: T2, 5-hydroxytryptamine receptor 1A (Rattus norvegicus) (UniProt P19327); test: 5-HT (serotonin) turnover in rat hippocampus; format: functional, tissue-based
T2 sequence (whole entry): T1 sequence (P19327 whole entry)
How it was run: (§1)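 Rats given compound sc in 0.9% NaCl (screening dose typically 32 µmol/kg); decapitated about 30 min after dosing. Hippocampus and corpus striatum dissected and frozen. Perchloric acid homogenates analysed by HPLC with electrochemical detection. Turnover taken as 5-HIAA/5-HT or DOPAC/DA, expressed as percent of saline control. Means ± SEM; n = 5-7 controls, 4-6 treated. ANOVA with Tukey test.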

[6] = molecular target: T3, Dopamine receptor (Rattus norvegicus) (UniProt P25115+P19020+P30729+P18901+P61169); test: Dopamine (DA) turnover in rat corpus striatum; format: functional, tissue-based; how it was run: as §1
Rattus norvegicus [7] = test: Change in body temperature of rats upon administration after 30 minutes; format: functional
How it was run: (§2)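 Colonic temperature taken with an electrical thermometer probe 3.5 cm deep, before and 30 min after sc injection in saline. Change reported in °C as mean ± SEM; animal numbers as in the cage-leaving test. ANOVA with Tukey test.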

[8] = molecular target: T2, 5-hydroxytryptamine receptor 1A (Rattus norvegicus); test: Number of rats displaying the 5-HT syndrome or leaving the cage out of the number of rats tested; format: functional
Rattus norvegicus [9] = test: Induction of clear-cut 5-HT motor syndrome in normal rats at the dose of 32 umol/kg; format: functional
[10] = molecular target: T2, 5-hydroxytryptamine receptor 1A (Rattus norvegicus); test: Antagonistic effect on 5-HT syndrome or behavior of rat induced by (R)-1 at the dose of 32 and 1.0 umol/kg of compound (R)-1; format: functional
How it was run: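 Compound (32 µmol/kg sc) or saline injected 10 min before (R)-8-OH-DPAT (1.0 µmol/kg sc). Flat body posture, forepaw treading and hindlimb abduction scored during 30 min of observation. Results as number of rats showing the behaviour out of number tested; Fisher's exact probability test.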

Rattus norvegicus [11] = test: Antagonistic effect on body temperature of rat induced by (R)-1 at the dose of 32 and 1 umol/kg of compound (R)-1; format: functional
How it was run: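 Compound (32 µmol/kg sc) or saline injected 10 min before (R)-8-OH-DPAT (1.0 µmol/kg sc). Colonic temperature taken before injection and 30 min later; result is the change from the preinjection value. One-way ANOVA with Tukey HSD test.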

[12] = molecular target: T3, Dopamine receptor (Rattus norvegicus); test: Effect of accumulation of DOPA in rat striatum at the dose of 32 umol/kg; format: functional, tissue-based
How it was run: (§3)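 Test compound given sc in 0.9% NaCl. NSD 1015 (287 µmol/kg sc) given 30 min later to inhibit aromatic L-amino acid decarboxylase; rats decapitated after a further 30 min. Hippocampus and striatum stored at -40 °C for up to 1 week. Perchloric acid homogenates with α-methyl-5-hydroxytryptophan internal standard; 5-HTP and DOPA measured by HPLC-EC. Percent of control, means ± SEM; ANOVA with Tukey test.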

Rattus norvegicus [13] = test: Effect of DOPA accumulation in rat striatum at the dose of 32 umol/kg; format: functional; how it was run: as §3
[14] = molecular target: T2, 5-hydroxytryptamine receptor 1A (Rattus norvegicus); test: Induction of clear-cut 5-HT motor syndrome in reserpine (5 mg/Kg, sc) pretreated rats at the dose of 32 uM/Kg; format: functional, organism-based
[15] = molecular target: T2, 5-hydroxytryptamine receptor 1A (Rattus norvegicus); test: Effect of 5-HT accumulation in rat hippocampus at the dose of 32 umol/kg (p<0.01); format: functional, tissue-based; how it was run: as §3
Rattus norvegicus [16] = test: Induction of clear-cut 5-HT motor syndrome in normal rats at the dose of 32 uM/Kg; format: functional
Rattus norvegicus [17] = species on record: Rattus norvegicus; test: 5-HT (serotonin) turnover in rat hippocampus (0.05); format: functional; how it was run: as §1
Rattus norvegicus [18] = species on record: Rattus norvegicus; test: Dopamine (DA) turnover in rat corpus striatum (p<0.01); format: functional; how it was run: as §1
Rattus norvegicus [19] = test: Change in body temperature of rats upon administration after 30 minutes (p<0.01); format: functional; how it was run: as §2
[20] = molecular target: T2, 5-hydroxytryptamine receptor 1A (Rattus norvegicus); test: Induction of clear-cut 5-HT motor syndrome in reserpine (5 mg/kg, sc) pretreated rats at the dose of 32 micro mol/kg; format: functional, organism-based
Rattus norvegicus [21] = test: Ability produce 5-HT motor syndrome in reserpine (5 mg/kg, sc) pretreated rats at the dose of 3.2 micro mol/kg; format: functional

Row | SMILES | pKi [1] | Turnover [5] | Turnover [6] | Temperature (Rattus norvegicus [7]) | No. of rats [8] | other results
1 | C#Cc1cccc2c1CC(N(CCC)CCC)CC2 (racemic) | 8.40 | – | – | – | – | Behavioral effect (Rattus norvegicus [2]): 1
2 | CCCN(CCC)[C@@H]1CCc2cccc(C(=O)OC)c2C1 | – | 63 | 90 | -2.3 | 0 | Behavioral effect (Rattus norvegicus [3]): 4; Behavioral effect (Rattus norvegicus [4]): 4
3 | CCCN(CCC)[C@@H]1CCc2cccc(OS(=O)(=O)C(F)(F)F)c2C1 | – | 106 | 93 | 0.5 | 4 | Behavioral effect (Rattus norvegicus [9]): 0; Effect [10]: 4; Temperature (Rattus norvegicus [11]): -4.18
4 | CCCN(CCC)C1CCc2cccc(C(=O)OC)c2C1 (racemic) | 8.62 | – | – | – | – | Accumulation [12]: 81; Accumulation (Rattus norvegicus [13]): 59; Behavioral effect [14]: 4
5 | CCCN(CCC)[C@@H]1CCc2cccc(C(=O)c3ccccc3)c2C1 | 8.34 | 74 | 122 | -3.3 | 0 | Accumulation [12]: 69; Accumulation [15]: 56; Behavioral effect (Rattus norvegicus [16]): 4; Behavioral effect [14]: 4
6 | CCCN(CCC)C1CCc2ccccc2C1 (racemic) | 7.43 | – | – | – | 4 | Behavioral effect (Rattus norvegicus [9]): 4; Turnover (Rattus norvegicus [17]): 60; Turnover (Rattus norvegicus [18]): 46; Temperature (Rattus norvegicus [19]): -2; Behavioral effect [20]: 4
7 | CCCN(CCC)[C@H]1CCc2cccc(C(=O)OC)c2C1 | – | 59 | 98 | -2.5 | 0 | Behavioral effect (Rattus norvegicus [3]): 4; Behavioral effect (Rattus norvegicus [4]): 4
8 | CCCN(CCC)C1CCc2cccc(CO)c2C1 (racemic) | 7.60 | – | – | – | – | Behavioral effect (Rattus norvegicus [21]): 3
